Activity and inhibition in vivo data for eight compounds are collected here from ChEMBL document CHEMBL3272012, “5-(Tetradecyloxy)-2-furancarboxylic acid and related hypolipidemic fatty acid-like alkyloxyarylcarboxylic acids” (J Med Chem, 1977).

The inhibition in vivo is the percentage by which the read-out fell short of the control.

For series [1], the system named is Rattus norvegicus. Description: Increase in liver weight in Wistar rat at 401 umol/kg/day administered through diet for 4 days. It is filed as ADME, organism-based. The following applies: in vivo, po, 96 h. The method, boiled down: (§1)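 Male Wistar rats (170-190 g initial), groups of six, dosed via diet ad libitum for 4 or 10 days, daily dose from food consumption. Liver wet weight measured, expressed as g/100 g final body weight, compared with untreated controls run simultaneously.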

The test system of series [2] is Rattus norvegicus. Briefly: Hypolipidemic activity in Wistar rat assessed as reduction in plasma cholesterol level at 401 umol/kg/day administered through diet for 4 days. Type of series: functional. To be noted: 96 h. The method, boiled down:
(§2)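 Young male Wistar rats, 170-190 g at start, in groups of six, given compound mixed into Purina Lab Chow ad libitum for 4 or 10 days as stated. Daily dose was calculated from food consumption and body weight. Plasma was taken by cardiac puncture at the end and cholesterol measured by automated procedure. Results are % reduction versus a concurrent untreated control group, with Student's t test.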

Series [3] deals with Rattus norvegicus. Description: Increase in cholesterol level in Wistar rat liver at 401 umol/kg/day administered through diet for 4 days. It is filed as ADME, organism-based. To be noted: in vivo, po, 96 h.
Series [4] has as its system Rattus norvegicus. Description: Hypolipidemic activity in Wistar rat assessed as reduction in plasma triglyceride level at 401 umol/kg/day administered through diet for 4 days. Type of series: functional. The following applies: 96 h. The method, boiled down: (§3)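 Young male Wistar rats (initial weight 170-190 g), groups of six, fed compound mixed into Purina Lab Chow ad libitum for 4 or 10 days; daily dose calculated from food consumption and body weight. Bled by cardiac puncture; plasma cholesterol and triglycerides by automated procedures; percent reduction versus simultaneous untreated controls, Student's t test.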

The subject of series [5] is Rattus norvegicus. Briefly: Hypolipidemic activity in Wistar rat assessed as reduction in plasma triglyceride level at 509 umol/kg/day administered through diet for 4 days. It is filed as functional. The following applies: 96 h.
In series [6] the test system is Rattus norvegicus. Briefly: Increase in cholesterol level in Wistar rat liver at 509 umol/kg/day administered through diet for 4 days. It is filed as ADME, organism-based. To be noted: in vivo, po, 96 h.
The subject of series [7] is Rattus norvegicus. Description: Hypolipidemic activity in Wistar rat assessed as reduction in plasma cholesterol level at 509 umol/kg/day administered through diet for 4 days. It is filed as functional. The following applies: 96 h. The method, boiled down: (§4)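 Young male Wistar rats, 170-190 g initial weight, groups of six, given compound mixed thoroughly into Purina Lab Chow ad libitum for 4 or 10 days as stated. Daily dose calculated from food consumption and body weight. Bled by cardiac puncture at end of treatment; plasma cholesterol measured by automated procedure. Expressed as percent reduction versus simultaneous untreated control group; Student's t test.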

In series [8] the test system is Rattus norvegicus. Description: Increase in liver weight in Wistar rat at 509 umol/kg/day administered through diet for 4 days. Type of series: ADME, organism-based. To be noted: in vivo, po, 96 h.
Series [9] deals with Rattus norvegicus. Briefly: Hypolipidemic activity in Wistar rat assessed as reduction in plasma cholesterol level at 538 umol/kg/day administered through diet for 10 days. It is filed as functional. The following applies: 240 h. Summed up: as §4
Series [10] relates to Rattus norvegicus. Description: Hypolipidemic activity in Wistar rat assessed as reduction in plasma triglyceride level at 538 umol/kg/day administered through diet for 10 days. Type of series: functional. To be noted: 240 h.
Series [11] concerns Rattus norvegicus. Briefly: Increase in cholesterol level in Wistar rat liver at 538 umol/kg/day administered through diet for 10 days. It is filed as ADME, organism-based. To be noted: in vivo, po, 240 h.
Series [12] concerns Rattus norvegicus. Briefly: Increase in liver weight in Wistar rat at 538 umol/kg/day administered through diet for 10 days. It is filed as ADME, organism-based. The following applies: in vivo, po, 240 h.
The subject of series [13] is Rattus norvegicus. Briefly: Hypolipidemic activity in Wistar rat assessed as reduction in plasma triglyceride level at 459 umol/kg/day administered through diet for 10 days. It is filed as functional. The following applies: 240 h.
The subject of series [14] is Rattus norvegicus. Briefly: Increase in cholesterol level in Wistar rat liver at 459 umol/kg/day administered through diet for 10 days. It is filed as ADME, organism-based. To be noted: in vivo, po, 240 h.
Series [15] has as its system Rattus norvegicus. Briefly: Hypolipidemic activity in Wistar rat assessed as reduction in plasma cholesterol level at 459 umol/kg/day administered through diet for 10 days. Type of series: functional. To be noted: 240 h. Summed up: as §4
Series [16] relates to Rattus norvegicus. Briefly: Increase in liver weight in Wistar rat at 459 umol/kg/day administered through diet for 10 days. Type of series: ADME, organism-based. The following applies: in vivo, po, 240 h.
For series [17], the system named is Rattus norvegicus. Description: Increase in liver weight in Wistar rat at 499 umol/kg/day administered through diet for 4 days. Type of series: ADME, organism-based. To be noted: in vivo, po, 96 h. Summed up: as §1
In series [18] the test system is Rattus norvegicus. Description: Hypolipidemic activity in Wistar rat assessed as reduction in plasma triglyceride level at 499 umol/kg/day administered through diet for 4 days. It is filed as functional. To be noted: 96 h. Summed up:
as §3

Series [19] concerns Rattus norvegicus. Briefly: Hypolipidemic activity in Wistar rat assessed as reduction in plasma cholesterol level at 499 umol/kg/day administered through diet for 4 days. It is filed as functional. To be noted: 96 h. The method, boiled down: as §4
For series [20], the system named is Rattus norvegicus. Description: Increase in cholesterol level in Wistar rat liver at 499 umol/kg/day administered through diet for 4 days. To be noted: in vivo, po, 96 h. Type of series: ADME, organism-based.
Series [21] concerns Rattus norvegicus. Briefly: Hypolipidemic activity in Wistar rat assessed as reduction in plasma triglyceride level at 169 umol/kg/day administered through diet for 10 days. The following applies: 240 h. Type of series: functional. The method, boiled down:
(§5)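 Young male Wistar rats, 170-190 g initial weight, six per group, fed drug mixed thoroughly into Purina Lab Chow ad libitum for the stated days; daily dose calculated from food consumption and body weight. Bled by cardiac puncture at end; plasma cholesterol and triglycerides by automated procedures, expressed as percent reduction versus simultaneous untreated controls; Student's t test.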

Series [22] deals with Rattus norvegicus. Description: Hypolipidemic activity in Wistar rat assessed as reduction in plasma cholesterol level at 169 umol/kg/day administered through diet for 10 days. Type of series: functional. The following applies: 240 h. Summed up: as §2
Series [23] relates to Rattus norvegicus. Description: Increase in cholesterol level in Wistar rat liver at 84 umol/kg/day administered through diet for 10 days. The following applies: in vivo, po, 240 h. Type of series: ADME, organism-based.
The subject of series [24] is Rattus norvegicus. Briefly: Hypolipidemic activity in Wistar rat assessed as reduction in plasma cholesterol level at 332 umol/kg/day administered through diet for 10 days. It is filed as functional. The following applies: 240 h. Summed up: as §2
For series [25], the system named is Rattus norvegicus. Description: Increase in liver weight in Wistar rat at 169 umol/kg/day administered through diet for 10 days. Type of series: ADME, organism-based. To be noted: in vivo, po, 240 h.
The subject of series [26] is Rattus norvegicus. Briefly: Increase in liver weight in Wistar rat at 332 umol/kg/day administered through diet for 10 days. To be noted: in vivo, po, 240 h. Type of series: ADME, organism-based.
Series [27] deals with Rattus norvegicus. Description: Hypolipidemic activity in Wistar rat assessed as reduction in plasma triglyceride level at 332 umol/kg/day administered through diet for 10 days. It is filed as functional. To be noted: 240 h. The method, boiled down:
as §5

Series [28] relates to Rattus norvegicus. Briefly: Increase in liver weight in Wistar rat at 84 umol/kg/day administered through diet for 10 days. It is filed as ADME, organism-based. The following applies: in vivo, po, 240 h.
The subject of series [29] is Rattus norvegicus. Description: Increase in cholesterol level in Wistar rat liver at 332 umol/kg/day administered through diet for 10 days. Type of series: ADME, organism-based. The following applies: in vivo, po, 240 h.
Series [30] relates to Rattus norvegicus. Briefly: Increase in cholesterol level in Wistar rat liver at 169 umol/kg/day administered through diet for 10 days. It is filed as ADME, organism-based. To be noted: in vivo, po, 240 h.
The test system of series [31] is Rattus norvegicus. Description: Hypolipidemic activity in Wistar rat assessed as reduction in plasma triglyceride level at 84 umol/kg/day administered through diet for 10 days. Type of series: functional. The following applies: 240 h.
In series [32] the test system is Rattus norvegicus. Description: Hypolipidemic activity in Wistar rat assessed as reduction in plasma cholesterol level at 84 umol/kg/day administered through diet for 10 days. It is filed as functional. To be noted: AT84, Plasma, 240 h. Summed up:
as §3

Series [33] has as its system Rattus norvegicus. Description: Hypolipidemic activity in Wistar rat assessed as reduction in plasma cholesterol level at 446 umol/kg/day administered through diet for 4 days. Type of series: functional. To be noted: 96 h. Summed up:
as §4

The test system of series [34] is Rattus norvegicus. Description: Increase in cholesterol level in Wistar rat liver at 446 umol/kg/day administered through diet for 4 days. Type of series: ADME, organism-based. To be noted: in vivo, po, 96 h.
Series [35] relates to Rattus norvegicus. Briefly: Increase in liver weight in Wistar rat at 446 umol/kg/day administered through diet for 4 days. The following applies: in vivo, po, 96 h. It is filed as ADME, organism-based.
Series [36] relates to Rattus norvegicus. Briefly: Hypolipidemic activity in Wistar rat assessed as reduction in plasma triglyceride level at 446 umol/kg/day administered through diet for 4 days. It is filed as functional. To be noted: 96 h.
Series [37] deals with Rattus norvegicus. Description: Hypolipidemic activity in Wistar rat assessed as reduction in plasma cholesterol level at 640 umol/kg/day administered through diet for 10 days. Type of series: functional. To be noted: 240 h. The method, boiled down: as §3
Series [38] has as its system Rattus norvegicus. Description: Hypolipidemic activity in Wistar rat assessed as reduction in plasma triglyceride level at 640 umol/kg/day administered through diet for 10 days. It is filed as functional. The following applies: 240 h.
For series [39], the system named is Rattus norvegicus. Description: Increase in cholesterol level in Wistar rat liver at 640 umol/kg/day administered through diet for 10 days. Type of series: ADME, organism-based. The following applies: in vivo, po, 240 h.
In series [40] the test system is Rattus norvegicus. Description: Increase in liver weight in Wistar rat at 640 umol/kg/day administered through diet for 10 days. Type of series: ADME, organism-based. The following applies: in vivo, po, 240 h.

Take `CCCCCCCCCCCCCCOc1ccc(CCC(=O)OC)cc1`: the Activity was 17% in the series with Rattus norvegicus [1] and 15% with Rattus norvegicus [3]. Moreover, the inhibition in vivo at 401 µmol/kg turned out to be 41% with Rattus norvegicus [2] and 73% in the series on Rattus norvegicus [4].

As for `CCCCCCCCCCCCCCOc1ccc(C)cc1`, the inhibition in vivo at 509 µmol/kg in the series on Rattus norvegicus [5] turned out to be 30%; in the series with Rattus norvegicus [7], 0%. For the same compound, the Activity in the series on Rattus norvegicus [6] came to 0%; with Rattus norvegicus [8] it was 10%.

Take `CCCCCCCCc1ccc(C(=O)O)cc1`: the inhibition in vivo at 538 µmol/kg in the series on Rattus norvegicus [9] came out at 6%; in the series on Rattus norvegicus [10], 21%. The Activity in the series with Rattus norvegicus [11] and in the series on Rattus norvegicus [12] was 11% each time.

Consider `CCCCCCCCCCCCCCOc1ccc(C(N)=O)cc1`, for which the inhibition in vivo at 459 µmol/kg with Rattus norvegicus [13] stood at 0%; with Rattus norvegicus [15], 3%. Also, the Activity in the series on Rattus norvegicus [14] and in the series with Rattus norvegicus [16] was 0% throughout.

On to `CCCCCCCCCCCCCCOc1ccc(C=O)cc1`, for which the Activity in the series on Rattus norvegicus [17] amounted to 18%; in the series on Rattus norvegicus [20], 12%. Moreover, the inhibition in vivo at 499 µmol/kg amounted to 68% with Rattus norvegicus [18] and 25% in the series on Rattus norvegicus [19].

For `CCCCCCCCCCCCCCOc1ccc(C(=O)CC(=O)OCc2ccccc2)cc1`, the figures for the inhibition in vivo at 169 µmol/kg in the series on Rattus norvegicus [21] and with Rattus norvegicus [22] were 70% and 15%, respectively. Moreover, the Activity in the series on Rattus norvegicus [23] is given as 0%; in the series on Rattus norvegicus [25], 1%; in the series with Rattus norvegicus [26], 5%; in the series with Rattus norvegicus [28] it was 0%; with Rattus norvegicus [29] it was 10%; in the series with Rattus norvegicus [30] it was 2%. Moreover, the inhibition in vivo at 332 µmol/kg in the series with Rattus norvegicus [24] was 24%; in the series on Rattus norvegicus [27], 43%. For the same compound, the inhibition in vivo at 84 µmol/kg is 8% in the series with Rattus norvegicus [31] and 16% in the series with Rattus norvegicus [32].

Take `CCCCCCCCCCCCCCOc1ccc(OCC(=O)OC)cc1`: the inhibition in vivo at 446 µmol/kg is 10% with Rattus norvegicus [33] and 0% in the series on Rattus norvegicus [36]. Besides, the Activity was determined as 0% in the series with Rattus norvegicus [34] and 4% in the series with Rattus norvegicus [35].

On to `CCCCCCCCCCc1ccc(C(=O)O)cc1`, for which the inhibition in vivo at 640 µmol/kg is 32% in the series with Rattus norvegicus [37] and 63% in the series on Rattus norvegicus [38]. The Activity with Rattus norvegicus [39] came to 43%; with Rattus norvegicus [40], 18%.
